From the RNAGym collection of RNA variant scans (doi:10.1038/s41586-018-0170-7)

B1: tRNA (parent)
chain: GUUCCGUUGGCGUAAUGGUAACGCGUCUCCCUCCUAAGGAGAAGACUGCGGGUUCGAGUCCCGUACGGAACG

Variants of: B1
Test: yeast fitness, log relative to wild type (ln ratio); higher = fitter; tRNA-Arg(CCU), competitive growth, 37 C, 1 M NaCl
In short: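 A combinatorial tRNA-Arg(CCU) variant library was carried on a HIS3 centromeric plasmid in BY4742 lacking the chromosomal gene, from two independent transformations. Pools grew 4 generations in SC-HIS at 30 °C, then ~6.5 generations (~26.5 h) in SC-HIS 1M NaCl at 37 °C, with three outputs per input. Variants were counted by 125 bp paired-end Illumina sequencing. Fitness is ln of each genotype's generations (OD-scaled log2 output/input frequency, inverse-variance weighted across replicates) over the wild-type's.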

Variant | yeast fitness (ln)
G6U C66A A70G | -0.0102
G6U C66A A70U | -0.0008
C27U C66A A69G A70U C71U | -0.356
C27U A43C C46U A70G | -0.0288
C27U A43C C46U A70U | -0.0673
A43C A69G | -0.0224
G6U C27U A43C C66A A70U C71U | -0.477
G6U C46U A69G A70G | -0.158
G6U C46U A69G A70U | -0.204
G6U C27U C66A A69G A70G C71U | -0.329
A43C A70U | -0.0384
A43C A70G | -0.022
C27U A70U C71U | -0.149
G6U C46U C66A C71U | -0.00198
C27U A43C C66A A69G A70G C71U | -0.369
G6U C66U A69G A70U C71U | -0.481
G6U C27U C46U C66A | -0.00348
G6U C27U C46U C66U | -0.209
C27U C66A A70U C71U | -0.182
A43C C46U A69G A70G C71U | -0.0835
G6U C46U C66U A70G C71U | -0.138
G6U C66U A69G C71U | -0.374
C27U C66U A69G A70U C71U | -0.369
C27U C66A A70G C71U | -0.194

Variant | yeast fitness (ln)
G6U C27U A43C C46U C71U | -0.254
G6U C66A A69G A70G C71U | -0.402
C27U A43C C66U A70G C71U | -0.211
C27U C46U C66U | -0.0577
C27U C46U C66A | -0.0465
G6U C27U C46U A69G | -0.15
C27U A43C C46U C66A A70U | -0.0585
C27U A43C C46U C66A A70G | -0.0609
G6U C46U C66A A69G A70U C71U | -0.418
G6U C27U C66U A69G A70G | -0.306
G6U C27U C66U A69G A70U | -0.329
G6U C46U C66U | -0.0169
G6U C46U C66A | 0.00404
C27U C46U A70G | -0.029
C27U C46U A70U | -0.0227
G6U C27U C46U C66U A70G C71U | -0.245
G6U C46U A70U C71U | -0.189
G6U C46U A69G A70U C71U | -0.301
G6U C27U C46U C66A A70G C71U | -0.434
A43C C46U C66A A70U C71U | -0.128
C27U A43C A69G | -0.0699
C27U A43C C66A A70U C71U | -0.347
A43C C46U A69G C71U | -0.0511
C27U A43C C66A C71U | -0.275

Variant | yeast fitness (ln)
G6U C46U A70U | -0.161
G6U C46U A70G | -0.284
G6U C46U C66U A69G A70U C71U | -0.434
G6U C27U A43C C46U C66U A70U C71U | -0.467
G6U C27U C66A A69G | -0.0157
G6U C27U A43C C66U A70G C71U | -0.352
G6U C27U A69G A70G C71U | -0.394
G6U C27U A43C C66U A69G A70U | -0.349
G6U C27U A43C C66U A69G A70G | -0.528
G6U C27U C46U C66U A70U C71U | -0.336
G6U C27U A70U C71U | -0.27
G6U C27U C46U C66A A69G A70G C71U | -0.254
G6U C27U A43C C66U C71U | -0.34
C27U A43C C66A A70G C71U | -0.234
C27U C46U C71U | -0.028
G6U C27U A43C C66A C71U | -0.425
C27U C46U C66U A69G C71U | -0.286
G6U C27U A43C C66A A70G | -0.293
G6U C27U A43C C66A A70U | -0.185
C27U C46U A69G C71U | -0.0597
G6U C27U C66U A70U C71U | -0.36
G6U C66A A69G A70U C71U | -0.408
C27U A43C C46U C66U A69G A70U C71U | -0.391
G6U C27U C46U A70U C71U | -0.214

Variant | yeast fitness (ln)
G6U C27U A43C C66U A70U | -0.259
G6U C27U A43C C66U A70G | -0.407
C27U A43C C46U A70U C71U | -0.093
C27U A69G A70U C71U | -0.294
C27U A43C C46U C66A C71U | -0.173
C27U C46U C66U A69G | -0.521
A43C C46U | 0.00767
C27U A43C C66A | -0.0618
C27U A43C C66U | -0.216
G6U C27U C66A A69G C71U | -0.806
C27U A43C C66A A70G | -0.135
C27U A43C C66A A70U | -0.0654
C27U A43C A70U C71U | -0.181
G6U C27U C66A A69G A70U | -0.213
G6U C27U C66A A69G A70G | -0.35
A43C A70G C71U | -0.164
G6U C27U C66U A69G A70U C71U | -0.416
C27U A43C A69G A70U C71U | -0.419
C27U C46U | -0.0139
C27U A69G C71U | -0.113
G6U C27U A69G A70U C71U | -0.513
G6U C27U A43C C66U A69G A70U C71U | -0.341
C27U C66U A70U C71U | -0.276
C27U C46U C66U A69G A70U | -0.104

Variant | yeast fitness (ln)
C27U C46U C66U A69G A70G | -0.197
C27U C46U A69G A70U C71U | -0.248
C27U C46U A69G A70G C71U | -0.298
C27U C66U A70G C71U | -0.183
G6U C46U A69G A70G C71U | -0.253
G6U C27U C66A C71U | -0.109
C27U C66U A70G | -0.116
C27U C66U A70U | -0.0893
G6U C27U A43C C66A A69G | -0.264
C27U C46U C66A A69G A70G C71U | -0.156
C27U A43C C46U C66U C71U | -0.253
G6U C46U A70G C71U | -0.202
A43C C46U C66A A69G A70G C71U | -0.103
C27U C46U A69G A70G | -0.0578
C27U C46U A69G A70U | -0.209
G6U C27U A70G C71U | -0.368
G6U C27U C46U C66U C71U | -0.359
G6U C27U A43C C66A A69G A70G | -0.453
G6U C27U A43C C66A A69G A70U | -0.282
G6U C27U C46U A70G C71U | -0.321
C27U C46U A69G | -0.0243
C27U C46U C66A A69G C71U | -0.262
C27U C66U A69G A70G C71U | -0.262
C27U A43C C46U C66U A69G | -0.204

Variant | yeast fitness (ln)
C27U C66A A70G | -0.0873
C27U C66A A70U | -0.0748
G6U C27U C46U C66U A69G A70U | -0.308
G6U C27U C46U C66U A69G A70G | -0.318
A43C A69G A70G C71U | -0.0742
G6U C46U C66U A69G | -0.376
C27U A70G C71U | -0.38
C27U A43C | -0.0182
C27U A43C C66U A69G | -0.384
C27U | -0.0106
G6U C27U C66U A69G C71U | -0.377
C27U C66U C71U | -0.173
G6U C27U C46U C66U A69G A70G C71U | -0.321
C27U C66A A69G A70G C71U | -0.191
C27U A43C C46U A69G C71U | -0.207
G6U C27U A43C C46U C66U A69G A70U C71U | -0.535
C27U A43C C46U C66A A70U C71U | -0.301
C27U C46U C66A A70G C71U | -0.129
G6U C46U C66A A69G | -0.0364
G6U C27U A43C C46U C66U A70G C71U | -0.378
C27U A43C C46U A69G | -0.0156
G6U C27U A43C C66A A70G C71U | -0.217
G6U C27U C66U A69G A70G C71U | -0.355
G6U C66A A69G A70U | -0.291

Variant | yeast fitness (ln)
G6U C66A A69G A70G | -0.0205
A43C C46U C66A A69G A70U | -0.0398
A43C C46U C66A A69G A70G | -0.0183
G6U C71U | -0.261
C27U A43C C46U A70G C71U | -0.209
C27U A43C C66U A70U C71U | -0.326
C27U A70U | -0.042
C27U A70G | -0.037
G6U C27U A43C C66A A69G C71U | -0.333
C27U A43C C46U C66U A69G A70G C71U | -0.18
A43C C46U A69G A70U C71U | -0.273
C27U C46U C66A C71U | -0.0951
G6U C27U A43C C46U C66U A70U | -0.322
G6U C27U A43C C46U C66U A70G | -0.255
G6U C27U C46U | -0.174
C27U A43C A69G A70G C71U | -0.142
C27U C46U C66U A70G C71U | -0.126
G6U C66A C71U | -0.0261
G6U C27U C66A A70U C71U | -0.29
G6U C46U A69G C71U | -0.194
A43C C46U C66A A70U | -0.0196
A43C C46U C66A A70G | 0.00409
G6U C46U C66A A69G A70G C71U | -0.414
